In PMC3460462 (The Journal of Biological Chemistry, 2012):
Each block holds one molecule with its values, some of them ahead of it. Ends that are not written are not given here.

Experiments:
Format in all cases: cell-based
mFpr-rs1 = target: T1, mFpr-rs1 (Mus musculus, UniProt O08790); test: FLIPR Ca2+ assay, HEK293T cells transfected with mFpr-rs1 and Gα16
T1 sequence (O08790 1-351): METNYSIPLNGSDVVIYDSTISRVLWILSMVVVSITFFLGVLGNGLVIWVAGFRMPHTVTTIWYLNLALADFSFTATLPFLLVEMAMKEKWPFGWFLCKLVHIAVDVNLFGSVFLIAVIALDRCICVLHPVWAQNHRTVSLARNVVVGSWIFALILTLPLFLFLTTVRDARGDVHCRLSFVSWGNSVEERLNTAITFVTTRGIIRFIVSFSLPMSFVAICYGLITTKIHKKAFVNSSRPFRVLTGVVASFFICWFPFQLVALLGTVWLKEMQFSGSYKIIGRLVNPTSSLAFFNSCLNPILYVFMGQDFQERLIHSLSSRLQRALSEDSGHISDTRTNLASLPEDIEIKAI

hFPR2 = target: T2, hFPR2 (Homo sapiens, UniProt P25090); test: FLIPR Ca2+ assay, HEK293T cells transfected with hFPR2 and Gα16; conditions: 1% DMSO
T2 sequence (P25090 1-351): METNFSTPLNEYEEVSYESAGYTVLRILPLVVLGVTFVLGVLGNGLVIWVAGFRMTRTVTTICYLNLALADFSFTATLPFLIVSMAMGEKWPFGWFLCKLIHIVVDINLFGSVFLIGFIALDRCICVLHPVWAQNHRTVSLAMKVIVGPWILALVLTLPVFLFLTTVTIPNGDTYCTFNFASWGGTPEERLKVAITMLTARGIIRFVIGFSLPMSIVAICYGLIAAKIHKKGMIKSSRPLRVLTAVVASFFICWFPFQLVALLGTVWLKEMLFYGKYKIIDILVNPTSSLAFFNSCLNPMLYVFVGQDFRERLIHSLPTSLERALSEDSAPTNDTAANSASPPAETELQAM

mFpr2 [1] = target: T3, mFpr2 (Mus musculus, UniProt O88536); test: FLIPR Ca2+ assay, HEK293T cells transfected with mFpr2 and Gα16
T3 sequence (O88536 1-351): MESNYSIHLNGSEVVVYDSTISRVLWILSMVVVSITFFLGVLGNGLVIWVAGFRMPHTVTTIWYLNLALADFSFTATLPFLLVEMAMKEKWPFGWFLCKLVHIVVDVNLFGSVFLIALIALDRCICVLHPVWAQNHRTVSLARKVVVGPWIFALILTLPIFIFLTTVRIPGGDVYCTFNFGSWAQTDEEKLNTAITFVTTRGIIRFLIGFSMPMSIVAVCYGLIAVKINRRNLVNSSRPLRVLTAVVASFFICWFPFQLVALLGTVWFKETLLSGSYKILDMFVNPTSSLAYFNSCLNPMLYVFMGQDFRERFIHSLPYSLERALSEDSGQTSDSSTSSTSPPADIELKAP

mFpr1 [2] = target: T4, mFpr1 (Mus musculus, UniProt P33766); test: FLIPR Ca2+ assay, HEK293T cells transfected with mFpr1 and Gα16
T4 sequence (P33766 1-364): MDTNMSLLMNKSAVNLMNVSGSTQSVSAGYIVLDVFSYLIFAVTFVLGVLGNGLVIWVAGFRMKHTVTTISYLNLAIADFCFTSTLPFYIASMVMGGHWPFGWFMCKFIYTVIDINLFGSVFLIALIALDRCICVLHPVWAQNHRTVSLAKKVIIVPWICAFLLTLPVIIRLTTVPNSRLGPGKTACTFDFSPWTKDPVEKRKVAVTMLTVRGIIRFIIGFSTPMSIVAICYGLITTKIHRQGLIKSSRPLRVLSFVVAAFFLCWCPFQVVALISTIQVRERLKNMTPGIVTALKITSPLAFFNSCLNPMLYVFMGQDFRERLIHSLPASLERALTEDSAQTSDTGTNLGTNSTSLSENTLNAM

mock-transfected cells = test: FLIPR Ca2+ assay, mock-transfected negative control; conditions: mock-transfected negative controls; different kinetics
Procedure, shortened: (§1)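 HEK293T PEAKrapid cells seeded on poly-D-lysine, transfected 24 h later (jetPEI) with receptor plus Gα16 in equal amounts, or empty vector for mock. After 48 h, loaded with 2 μM Fluo-4 AM and 50 μM probenecid for 2 h at room temperature in C1 buffer (HEPES, pH 7.2), then rinsed three times. About 50,000 cells per well on FLIPR; ligands in C1. Response is ΔF/F0 (peak over baseline), fitted with a variable-slope sigmoid.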

[3] = tested on: human receptors (hFPR1, hFPR2, hFPR3); test: FLIPR Ca2+ assay, human receptors
Procedure, shortened: as §1

mFpr1 [4] = target: T4, mFpr1; test: Single-cell resolution Ca2+ imaging, mFpr1; conditions: 9 μM fMLF; single-cell Fura-2 Ca2+ imaging
Procedure, shortened: (§2)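 Single-cell Ca2+ imaging on a Pathway Bioimager. HEK293T PEAKrapid cells cotransfected with receptor, Gα16 and EGFP plasmid (1/10) and loaded with Fura-2/AM. […] C1 buffer application served as mechanical control, with buffer-responding cells excluded; 30 μM ATP checked viability. Mock-transfected cells were the negative control, and responding cells were counted.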

mFpr2 [5] = target: T3, mFpr2; test: Single-cell resolution Ca2+ imaging, mFpr2; conditions: 9 μM fMLF; single-cell Fura-2 Ca2+ imaging
Procedure, shortened: as §2

[6] = tested on: all other family members (hFPR3, vomeronasal Fprs); test: Single-cell resolution Ca2+ imaging, all other Fpr family members; conditions: 9 μM fMLF; single-cell Fura-2 Ca2+ imaging
Procedure, shortened: as §2

- receptor activation (in words) (mFpr-rs1): but not mFpr-rs1
- receptor activation (in words) (hFPR2): susceptible
- saturation reached at (mFpr2 [1]; DMSO concentration): ~3%
- threshold of activation (mFpr2 [1]; DMSO concentration): ~0.1%
- saturation reached at (mFpr1 [2]; DMSO concentration, FLIPR Ca2+): ~3%
- threshold of activation (mFpr1 [2]; DMSO concentration, FLIPR Ca2+): ~0.1%
Molecule: C[S+](C)[O-] [DMSO, dimethyl sulfoxide]
- concentrations giving unspecific DMSO-dependent signals (mock-transfected cells): > 2%

- Ca2+ response (in words) [3]: robust Ca^2+ elevations
Molecule: Ac2-26: classical Fpr agonist purchased from Tocris (Ac-AMVSEFLKQAWFIENEEQEYVQTVK; UniProt P04083 2-26, looked up, fragment)

Molecule: H-RIHIGPGRALYTT-OH [V3gp120 HIV (BK-130)]
- concentrations at which only a weak activation was seen (mFpr2 [1]; weak activation): ≥ 30 µM
- EC50 (mFpr1 [2]): 4.5 µM
- activation threshold (mFpr1 [2]; FLIPR Ca2+): ~1 µM
- subtype selectivity (in words) (mFpr1 [2]; mFpr1 versus mFpr2, FLIPR Ca2+): strongly preferential activators of mFpr1

- activation by fMLF (in words) (mFpr1 [4]): could be activated
- activation by fMLF (in words) (mFpr2 [5]): could be activated
Molecule: N-formylmethionine-leucine-phenylalanine [fMLF]
- activation by fMLF (in words) [6]: did not respond
